Assays:
Plasmodium falciparum [1] = assay: Inhibitory activity against Plasmodium falciparum FcB1
Aminopeptidase N = target: T1, Aminopeptidase N (Plasmodium falciparum FcB1/Columbia, UniProt O96935); assay: Inhibitory activity for Plasmodium falciparum Zinc aminopeptidase
T1 sequence (O96935 whole entry): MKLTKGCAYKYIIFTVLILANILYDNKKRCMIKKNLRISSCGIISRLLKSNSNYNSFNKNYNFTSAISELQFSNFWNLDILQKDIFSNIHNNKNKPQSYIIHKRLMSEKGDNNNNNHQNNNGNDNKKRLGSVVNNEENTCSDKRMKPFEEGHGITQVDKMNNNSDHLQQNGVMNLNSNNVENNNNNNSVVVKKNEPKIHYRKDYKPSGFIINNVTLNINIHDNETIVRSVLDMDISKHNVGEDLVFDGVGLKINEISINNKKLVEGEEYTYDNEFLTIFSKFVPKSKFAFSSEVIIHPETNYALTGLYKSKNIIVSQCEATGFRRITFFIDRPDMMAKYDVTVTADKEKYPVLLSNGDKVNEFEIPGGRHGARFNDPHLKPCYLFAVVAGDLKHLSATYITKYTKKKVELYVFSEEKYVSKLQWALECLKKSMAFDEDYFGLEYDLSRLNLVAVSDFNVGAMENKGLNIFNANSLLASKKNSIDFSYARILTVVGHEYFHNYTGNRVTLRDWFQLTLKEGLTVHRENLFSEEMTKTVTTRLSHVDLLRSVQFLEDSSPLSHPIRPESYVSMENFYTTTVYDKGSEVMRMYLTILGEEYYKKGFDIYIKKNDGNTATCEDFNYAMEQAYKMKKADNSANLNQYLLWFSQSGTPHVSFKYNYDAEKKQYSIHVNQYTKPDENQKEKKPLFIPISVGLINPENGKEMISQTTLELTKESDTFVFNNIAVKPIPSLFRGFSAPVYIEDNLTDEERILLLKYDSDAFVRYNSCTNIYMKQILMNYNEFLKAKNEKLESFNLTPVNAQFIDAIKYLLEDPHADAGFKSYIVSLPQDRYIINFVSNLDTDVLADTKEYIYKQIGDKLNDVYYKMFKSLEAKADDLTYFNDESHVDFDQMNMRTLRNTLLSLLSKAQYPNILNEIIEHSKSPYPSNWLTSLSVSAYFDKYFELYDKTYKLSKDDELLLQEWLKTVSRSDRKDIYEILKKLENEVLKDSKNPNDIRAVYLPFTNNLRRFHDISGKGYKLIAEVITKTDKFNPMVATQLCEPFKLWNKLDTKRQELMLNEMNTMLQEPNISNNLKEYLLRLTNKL

Plasmodium falciparum [2] = assay: Inhibitory activity against Plasmodium falciparum Zinc-aminopeptidase PfA-M1 at 10 uM; format: functional
Procedure, shortened: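 Native purified PfA-M1, diluted 10-fold in 25 mM Tris-HCl pH 7.4. Enzyme pre-incubated 10 min at rt with inhibitor (10 µM final, DMSO present), then Leu-pNA substrate added. Kinetics followed at 405 nm. Initial velocities normalized to the no-inhibitor control (Vmax). Single-point percent inhibition (Z' 0.82). Bestatin as reference.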

Row | IC50 (Plasmodium falciparum [1]) | Compound | IC50 (Aminopeptidase N) | inhibition at 10 µM (Plasmodium falciparum [2])
1 | 317 nM | CC(C)CN(CCCN1CCN(CCCNc2ccnc3cc(Cl)ccc23)CC1)C(=O)CC(=O)NO | 854 nM | 
2 | 151 nM | CC(C)CC(C(=O)NO)C(=O)N(CCCN1CCN(CCCNc2ccnc3cc(Cl)ccc23)CC1)CC(C)C (centres undefined) |  | 
3 | 29000 nM | CC(C)C[C@H](NC(=O)[C@@H](O)[C@H](N)Cc1ccccc1)C(=O)O [UBENIMEX] |  | 

The next lines start with the compound.

Row | Compound | IC50 (Plasmodium falciparum [1]) | IC50 (Aminopeptidase N) | inhibition at 10 µM (Plasmodium falciparum [2])
4 | O=C(O)CCC(=O)N(CCCN1CCN(CCCNc2ccnc3cc(Cl)ccc23)CC1)CC1CC1 | 1380 nM | > 10000 nM | 22%
5 | NCCC(=O)N(CCCN1CCN(CCCNc2ccnc3cc(Cl)ccc23)CC1)CC1CC1 | 398 nM | 21000 nM | 

— ChEMBL document CHEMBL1136149, “Design, synthesis and antimalarial activity of novel, quinoline-based, zinc metallo-aminopeptidase inhibitors” (Bioorg Med Chem Lett, 2003)
